Experimental data gathered from unrelated publications.
Each line is one published result; the experiments were not run side by side.
Target: Muscarinic acetylcholine receptor M2 (CHRM2, Homo sapiens, UniProt P08172)
Sequence (P08172 1-466, as in one of the studies): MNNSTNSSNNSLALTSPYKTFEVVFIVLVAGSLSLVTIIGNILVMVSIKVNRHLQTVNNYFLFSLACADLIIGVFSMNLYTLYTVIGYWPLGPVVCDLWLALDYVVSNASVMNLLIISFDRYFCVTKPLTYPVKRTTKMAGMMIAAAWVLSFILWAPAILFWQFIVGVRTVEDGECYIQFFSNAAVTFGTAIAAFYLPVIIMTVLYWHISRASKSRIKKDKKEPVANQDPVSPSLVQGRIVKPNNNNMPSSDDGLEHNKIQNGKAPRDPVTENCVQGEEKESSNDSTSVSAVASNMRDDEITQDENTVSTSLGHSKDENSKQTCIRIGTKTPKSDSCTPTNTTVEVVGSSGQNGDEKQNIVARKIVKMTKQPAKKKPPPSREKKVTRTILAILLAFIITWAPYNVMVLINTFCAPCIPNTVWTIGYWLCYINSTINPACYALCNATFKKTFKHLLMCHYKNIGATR

CCOCc1nc(O)c(-c2nnc(Cc3ccc(Cl)cn3)o2)c(O)c1-c1c(OC)cccc1OC
IC50 (ligand displacement, radioligand): > 30 µM

COc1ccnc(Oc2ccc(-c3c(C)c(=O)[nH]c(=O)n3C)c(C)c2)c1C(F)(F)F
Ki (ligand displacement, radioligand): 6.9 µM

CCCCN1CCC(COC(=O)c2ccc(N)c(OCF)c2)CC1
Ki (cell-free assay, radioligand): > 10 µM

Cc1cc(Oc2nccc3occc23)ccc1-c1c(C)c(=O)[nH]c(=O)n1C1CC1
Ki (ligand displacement, radioligand): 7.7 µM

CCn1c(-c2nc3cc(C(=O)N4CCC[C@@H](N)C4)cc(OC)c3n2C)cc2cccnc21
EC50 (calcium signal, agonist): > 15.8 µM

CCN(C(=O)C1CCN(S(=O)(=O)c2ccc3[nH]ncc3c2)CC1)[C@H](C)c1ccccc1
EC50 (calcium signal, agonist): > 30 µM

CCn1c(-c2nc3ccc(C(=O)N4CCCC(N)C4)cc3n2C)cc2ccccc21 (centres unmarked)
IC50 (calcium signal, antagonist, fluorescence): > 15.8 µM

CC[C@@H]1SC2(CCN(C)CC2)NC1=O
EC50 (calcium signal, agonist): > 50 µM
